Converted amounts (≈) assume the structure as drawn. The source made the active and inactive calls. The rule behind the calls is not given here.
Assays:
[1] = test system: Acinetobacter baumannii ATCC 17978; test: Binding affinity to OXA-24/40 in carbapenem-resistant Acinetobacter baumannii ATCC 17978 assessed as ezyme-compound adduct formation from loss of catechol group with increase in mass at 1:100 ezyme-compound ratio using nitrocefin as substrate at pH 7 and 25 degree C by MALDI-TOF MS analysis
How it was run: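 OXA-24/40 (from a 0.9 mg mL-1 stock) was incubated with ligand at a 1:100 enzyme/inhibitor molar ratio in 50 mM Tris-HCl, 150 mM NaCl, 1 mM EDTA, pH 7.0, 25 °C, for 30 min. Activity was followed by nitrocefin hydrolysis at 482 nm. Samples were then washed and concentrated with 5 mM ammonium bicarbonate, freeze-dried, and analysed by MALDI-TOF for the covalent adduct mass shift, in triplicate.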

[2] = test system: Escherichia coli; test: Inhibition of DHA-1 in beta-lactam-resistant Escherichia coli TG1 transfected with pBGS18 plasmid encoding replication origin and kanamycin resistance assessed as potentiation of ceftazidime-induced antibacterial activity by measuring ceftazidime MIC at 16 ug/mL in Mueller-Hinton broth by CLSI protocol based method (reference value: 32 ug/mL)
How it was run: (§1)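 MIC of the reporter antibiotic measured by CLSI broth microdilution in Mueller-Hinton II broth, with and without inhibitor at 16 µg mL-1. Reporters were ampicillin for class A (TEM-1, CTX-M-2), ceftazidime for class C (CMY-2, DHA-1) and imipenem for class D (OXA-23, OXA-24/40, OXA-48). MIC is the lowest concentration with no visible growth, mean of three independent replicates. Strains were grown in LB at 37 °C, with kanamycin or ampicillin at 50 mg L-1 where needed.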

[3] = molecular target: Beta-lactamase TEM-1 (Escherichia coli) (UniProt Q4GY26); test: Inhibition of TEM-1 in penicillin-resistant Escherichia coli TG1 transfected with pBGS18 plasmid encoding replication origin and kanamycin resistance assessed as potentiation of ampicillin-induced antibacterial activity by measuring ampicillin MIC at 16 ug/mL in Mueller-Hinton broth by CLSI protocol based method (Rvb > 1024 ug/mL); how it was run: as §1
[4] = Inhibition of carbapenem-resistant Acinetobacter baumannii ATCC 17978 OXA-24/40 expressed in Escherichia coli BL21 using nitrocefin as substrate measured after 15 mins by spectrophotometry analysis
[5] = test system: Acinetobacter baumannii ATCC 17978; test: Inhibition of Acinetobacter baumannii ATCC 17978 OXA-24/40 expressed in Escherichia coli BL21 assessed as ratio of Kinact/Ki using nitrocefin as substrate measured after 15 mins by spectrophotometry analysis
[6] = test system: Klebsiella pneumoniae; test: Binding affinity to OXA-48 in Klebsiella pneumoniae assessed as ezyme-compound adduct formation from loss of catechol group with increase in mass at 1:100 ezyme-compound ratio using nitrocefin as substrate at pH 7 and 25 degree C by MALDI-TOF MS analysis
How it was run: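 OXA-48 from K. pneumoniae incubated with ligand at 1:100 enzyme/inhibitor molar ratio in 50 mM Tris-HCl, 150 mM NaCl, 1 mM EDTA pH 7.0, 25 °C, 30 min; activity followed on aliquots by nitrocefin hydrolysis (482 nm) in phosphate/bicarbonate pH 7.4; samples then washed with 5 mM ammonium bicarbonate by ultrafiltration, freeze-dried, analysed by MALDI-TOF; triplicate.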

[7] = test system: Klebsiella pneumoniae; test: Inhibition of OXA-48 in beta-lactam-resistant Klebsiella pneumoniae assessed as potentiation of imipenem-induced antibacterial activity by measuring imipenem MIC at 16 ug/mL in Mueller-Hinton broth by CLSI protocol based method (reference value: 64 ug/mL); how it was run: as §1
[8] = test system: Acinetobacter baumannii ATCC 17978; test: Inhibition of OXA-24/40 in carbapenem-resistant Acinetobacter baumannii ATCC 17978 transfected with pET-RA-KmR plasmid encoding rifampicin and kanamycin resistance assessed as potentiation of imipenem-induced antibacterial activity by measuring imipenem MIC at 16 ug/mL in Mueller-Hinton broth by CLSI protocol based method (reference value: 64 ug/mL); how it was run: as §1
[9] = test system: Escherichia coli; test: Inhibition of CMY-2 in beta-lactam-resistant Escherichia coli TG1 transfected with pBGS18 plasmid encoding replication origin and kanamycin resistance assessed as potentiation of ceftazidime-induced antibacterial activity by measuring ceftazidime MIC at 16 ug/mL in Mueller-Hinton broth by CLSI protocol based method (reference value: 32 ug/mL); how it was run: as §1
[10] = test system: Escherichia coli; test: Inhibition of CTX-M2 in beta-lactam-resistant Escherichia coli TG1 transfected with pBGS18 plasmid encoding replication origin and kanamycin resistance assessed as potentiation of ampicillin-induced antibacterial activity by measuring ampicillin MIC at 16 ug/mL in Mueller-Hinton broth by CLSI protocol based method (Rvb > 1024 ug/mL); how it was run: as §1
[11] = test system: Acinetobacter baumannii ATCC 17978; test: Inhibition of carbapenem-resistant Acinetobacter baumannii ATCC 17978 OXA-24/40 expressed in Escherichia coli BL21 assessed as inactivation rate constant using nitrocefin as substrate measured after 15 mins by spectrophotometry analysis
[12] = molecular target: Beta-lactamase OXA-23 (Acinetobacter baumannii) (UniProt Q9L4P2); test: Inhibition of OXA-23 in carbapenem-resistant Acinetobacter baumannii ATCC 17978 transfected with pET-RA-KmR plasmid encoding rifampicin and kanamycin resistance assessed as potentiation of imipenem-induced antibacterial activity by measuring imipenem MIC at 16 ug/mL in Mueller-Hinton broth by CLSI protocol based method (reference value: 8 ug/mL); how it was run: as §1
[13] = test system: Acinetobacter baumannii; test: Antibacterial activity against wild type carbapenem-susceptible Acinetobacter baumannii ATCC 17978 in Mueller-Hinton broth by CLSI protocol based method; format: functional
How it was run: (§2)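 Broth microdilution MIC in Mueller-Hinton II broth following CLSI. Strains were grown in LB broth or on LB agar at 37 °C and stored at -80 °C in LB with 15% glycerol. MIC is the lowest concentration with no visible growth, given as the mean of three independent replicates.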

[14] = test system: Klebsiella pneumoniae; test: Antibacterial activity against wild type beta-lactam-resistant Klebsiella pneumoniae in Mueller-Hinton broth by CLSI protocol based method; format: functional; how it was run: as §2
[15] = test system: Escherichia coli; test: Antibacterial activity against wild type Escherichia coli TG1 in Mueller-Hinton broth by CLSI protocol based method; format: functional; how it was run: as §2
[16] = Drug metabolism assessed as decrease in centered band formation at 408 nm leading to -indolizine skeleton formation at 25 degree C measured up to 2 mins for 15 mins in presence of sodium methoxide by UV-Vis spectroscopy
How it was run: (§3)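 Methanolysis followed after adding 1 equivalent NaOMe (1 M in MeOH) at 25 °C over 15 min; UV-Vis spectra scanned 600–200 nm, 2.0 nm bandwidth, 1 cm cell, collected at 0.5, 1.0, 1.5 and 2.0 min; mixture afterwards checked by HPLC-MS.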

[17] = Drug metabolism assessed as decrease in centered band formation at 253 nm leading to -indolizine skeleton formation at 25 degree C measured up to 2 mins for 15 mins in presence of sodium methoxide by UV-Vis spectroscopy; how it was run: as §3
[18] = test system: Escherichia coli; test: Inhibition of CTX-M2 in beta-lactam-resistant Escherichia coli TG1 transfected with pBGS18 plasmid encoding replication origin and kanamycin resistance assessed as potentiation of ampicillin-induced antibacterial activity by measuring fold reduction in ampicillin MIC at 16 ug/mL in Mueller-Hinton broth by CLSI protocol based method relative to ampicillin MIC alone; how it was run: as §1
[19] = test system: Acinetobacter baumannii ATCC 17978; test: Inhibition of carbapenem-resistant Acinetobacter baumannii ATCC 17978 OXA-24/40 expressed in Escherichia coli BL21 using nitrocefin as substrate measured after 15 mins by spectrophotometry analysis relative to parent compound
[20] = Drug metabolism assessed as centered band formation at 295 nm leading to conjugate imine intermediate formation at 25 degree C measured up to 2 mins for 15 mins in presence of sodium methoxide by UV-Vis spectroscopy; how it was run: as §3
[21] = test system: Acinetobacter baumannii ATCC 17978; test: Inhibition of carbapenem-resistant Acinetobacter baumannii ATCC 17978 OXA-24/40 expressed in Escherichia coli BL21 assessed as ratio of Kinact/Ki using nitrocefin as substrate measured after 15 mins by spectrophotometry analysis relative to parent compound

SMILES	MIC [2] [µg/mL]	MIC [3] [µg/mL]	Ki [4] [nM]	Ratio [5] [M⁻¹ s⁻¹]	Activity [6]	MIC [7] [µg/mL]	MIC [8] [µg/mL]	MIC [9] [µg/mL]	MIC [10] [µg/mL]	Kinact [11] [ms-1]	MIC [12] [µg/mL]	Ratio [18]	other results
C[C@]1(COC(=O)Cc2ccc(O)c(O)c2)[C@H](C(=O)O)N2C(=O)/C(=C/c3nccc4ccsc34)[C@H]2S1(=O)=O	< 0.25	2	247	47600	Active	64	8	< 0.25	256	11	2	–	Activity [1]: Active
NC(=O)[C@@H]1CC[C@@H]2CN1C(=O)N2OS(=O)(=O)[O-].[Na+] [AVIBACTAM SODIUM]	–	–	–	–	–	–	16	–	–	–	4	–	MIC [13]: 0.5 µg/mL; MIC [14]: 0.5 µg/mL; MIC [15]: 2 µg/mL
CC(C)(O/N=C(\C(=O)N[C@@H]1C(=O)N2C(C(=O)[O-])=C(C[n+]3ccccc3)CS[C@H]12)c1csc(N)n1)C(=O)O [CEFTAZIDIME]	–	–	–	–	–	–	–	–	–	–	–	–	MIC [15]: ≤ 0.25 µg/mL
C[C@@H](O)[C@H]1C(=O)N2C(C(=O)O)=C(SCCNC=N)C[C@H]12 [IMIPENEM ANHYDROUS]	–	–	–	–	–	–	–	–	–	–	–	–	MIC [13]: 0.5 µg/mL (≈ 1.67 µM); MIC [14]: 0.5 µg/mL (≈ 1.67 µM)
C[C@]1(COC(=O)Cc2ccc(O)c(O)c2)[C@H](C(=O)O)N2C(=O)/C(=C/c3cc(Br)ccn3)[C@H]2S1(=O)=O	< 0.25	2	140	159000	Active	4	1	< 0.25	16	22	1	64	Activity [1]: Active; Drug metabolism [16]: Metabolite detected; Drug metabolism [17]: Metabolite detected; Ratio Ki [19]: 2; Drug metabolism [20]: Metabolite detected; Ratio [21]: 1.6
O=C(NC1CCNCC1)[C@@H]1CC[C@@H]2CN1C(=O)N2OS(=O)(=O)O	< 0.25	4	–	–	–	8	64	< 0.25	16	–	8	64	–
Cn1cc(-c2ccnc(/C=C3/C(=O)N4[C@@H](C(=O)O)[C@](C)(COC(=O)Cc5ccc(O)c(O)c5)S(=O)(=O)[C@H]34)c2)cn1	< 0.25	2	217	110000	Active	8	1	< 0.25	16	24	1	64	–
C[C@]1(COC(=O)Cc2ccc(O)c(O)c2)[C@H](C(=O)O)N2C(=O)/C(=C/c3ccccn3)[C@H]2S1(=O)=O	< 0.25	2	234	98200	–	4	0.5	< 0.25	16	22	0.5	64	–
C[C@]1(COC(=O)Cc2ccc(O)c(O)c2)[C@H](C(=O)O)N2C(=O)/C(=C/c3cc4ccccc4cn3)[C@H]2S1(=O)=O	2	4	–	–	Active	8	2	2	256	–	2	–	–
COc1ccnc(/C=C2/C(=O)N3[C@@H](C(=O)O)[C@](C)(COC(=O)Cc4ccc(O)c(O)c4)S(=O)(=O)[C@H]23)c1OC	< 0.25	2	276	83200	Active	64	8	< 0.25	256	24	4	–	–
C[C@]1(COC(=O)Cc2ccc(O)c(O)c2)[C@H](C(=O)O)N2C(=O)/C(=C/c3ccc(F)cn3)[C@H]2S1(=O)=O	< 0.25	2	495	48900	Active	4	1	< 0.25	32	25	1	–	Activity [1]: Active

Reference: ChEMBL document CHEMBL4354868, “6-Arylmethylidene Penicillin-Based Sulfone Inhibitors for Repurposing Antibiotic Efficiency in Priority Pathogens” (J Med Chem, 2020)
